Active and inactive are the calls of the source.
Experiments:
[1] = Cytotoxicity against mouse Hepa-1c1c7 cells; type: functional, cell-based
Mus musculus [2] = species on record: Mus musculus; experiment: Induction of quinone reductase in mouse Hepa1c1c7 cells; type: cell-based
Procedure, shortened: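 Phase II enzyme induction was measured in murine Hepa 1c1c7 hepatoma cells by a standard quinone reductase procedure. L-sulforaphane served as the positive control. Values are CD, the concentration that doubles quinone reductase activity, given as mean ± SD of three independent experiments.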

[3] = Chemopreventive index, ratio of IC50 for mouse Hepa1c1c7 cells to CD for quinone reductase in mouse Hepa1c1c7 cells
[4] = Selectivity ratio of IC50 for human CCD-112CoN cells to IC50 for human HT29 cells; type: ADME, cell-based, HT-29; conditions: CCD-112CoN cells versus HT29 cells, read-out: Ratio IC50
Procedure, shortened: (§1)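 Normal colon CCD-112CoN cells tested by SRB assay alongside HT-29; IC50 (50% growth inhibition) as mean ± SD of triplicate; paclitaxel positive control; fold selectivity = IC50 in CCD-112CoN divided by IC50 in HT-29.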

[5] = Cytotoxicity against human CCD-112CoN cells by SRB assay; type: cell-based; procedure, shortened: as §1
HT-29 [6] = experiment: Cytotoxicity against human HT-29 cells after 72 hrs by SRB assay; type: functional, cell-based; conditions: HT-29, 72 h
Procedure, shortened: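 HT-29 colon cancer cells, sulforhodamine B assay, 72 h; paclitaxel positive control; IC50 defined as concentration inhibiting 50% cell growth, mean ± SD from a triplicate.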

Mus musculus [7] = experiment: Toxicity in immunodeficient NCr nu/nu mouse at 0.5 to 2 mg/kg, ip qd; type: organism-based; parameters: dose 0.5-2 mg/kg, route intraperitoneal; conditions: in vivo
Mus musculus [8] = experiment: Toxicity in immunodeficient NCr nu/nu mouse at 5 to 30 mg/kg, ip qd; type: organism-based; parameters: dose 5-30 mg/kg, route intraperitoneal; conditions: in vivo
Procedure, shortened: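 Female NCr nu/nu mice with ip and sc hollow fibers (HT-29, MCF-7, MDA-MB-435 cells) given compound in 30% cyclodextrin ip once daily at 5, 10, 15, 30 mg/kg; bortezomib 1 mg/kg ip daily in 30% cyclodextrin as positive control; lethality monitored after each injection.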

MDA-MB-435 = experiment: Antitumor activity against human MDA-MB-435 cells in hollow fiber implanted in immunodeficient NCr nu/nu mouse assessed as reduction in cell growth at 2 mg/kg, ip qd; type: functional; parameters: scale not given: the % may be the effect or the level left; conditions: route intraperitoneal
Raji [9] = experiment: Cytotoxicity against human Raji cells after 72 hrs by MTS assay; type: functional, cell-based
Procedure, shortened: (§2)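 697 (DSMZ) and Raji (ATCC) cells at 200,000 cells/mL; compounds from 2 mM DMSO stock, diluted in 10% DMSO, eight three-fold dilutions giving final 10 to 0.005 µM plus 0; final DMSO 0.5%; vincristine sulfate 25 nM positive control. Quadruplicate wells, 48 and 72 h, 37°C, 5% CO2; MTS read-out; IC50 = 50% growth inhibition, mean ± SD of three independent experiments.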

697 [10] = experiment: Cytotoxicity against human 697 cells after 72 hrs by MTS assay; type: functional, cell-based; conditions: Homo sapiens, 697, 72 h; procedure, shortened: as §2
Raji [11] = experiment: Cytotoxicity against human Raji cells after 48 hrs by MTS assay; type: functional, cell-based; procedure, shortened: as §2
697 [12] = experiment: Cytotoxicity against human 697 cells after 48 hrs by MTS assay; type: functional, cell-based; conditions: Homo sapiens, 697, 48 h; procedure, shortened: as §2
HT-29 [13] = experiment: Antitumor activity against human HT-29 cells in hollow fiber implanted in immunodeficient NCr nu/nu mouse assessed as reduction in cell growth at 0.5 to 2 mg/kg, ip qd
697 [14] = experiment: Cytostatic activity against human 697 cells assessed as reduction in cell viability at 0.014 to 10 uM after 48 to 72 hrs by MTS assay; type: functional, cell-based
Procedure, shortened: (§3)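 697 cells at 200,000 cells/mL treated at final 10, 1.11, 0.123, 0.014, 0 µM (from 2 mM stock, 10% DMSO dilutions, final DMSO 0.5%) for 48 and 72 h; vincristine 25 and 5 nM positive control. Same dilutions run in parallel by MTS and by propidium iodide: cells pelleted, resuspended in PI/PBS, 15 min dark at room temperature, flow cytometry; three independent experiments.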

697 [15] = experiment: Induction of cell death in human 697 cells at 10 uM after 48 to 72 hrs using propidium iodide staining by flow cytometry; type: functional; procedure, shortened: as §3

Structure (SMILES)	IC50 [1]	CD (Mus musculus [2])	Ratio [3]	other results
COc1ccc2c(c1/C=C/C(C)(C)O)O[C@H](c1ccccc1)CC2=O	47.4 µM	4.2 µM	11.3	–
COc1ccc2c(c1/C=C/C(C)(C)OC)O[C@H](c1ccccc1)CC2=O	49 µM	8.3 µM	5.9	–
COc1cc2c(c3c1C(=O)C[C@@H](c1ccccc1)O3)[C@H]1[C@@H](O2)OC(C)(C)[C@@H]1OC(C)=O (stereo in doubt; 2) [listing 1 of 2 here]	63.9 µM	–	376.7	–
COc1cc2c(c3c1C(=O)C[C@@H](c1ccccc1)O3)[C@H]1[C@@H](O2)OC(C)(C)[C@@H]1OC(C)=O (stereo in doubt; 2) [listing 2 of 2 here]	–	0.2 µM	–	–
COc1cc2c(c3c1C(=O)C[C@@H](c1ccccc1)O3)[C@H]1[C@@H](O2)OC(C)(C)[C@@H]1OC(C)=O (stereo in doubt; 5)	–	> 10 µM	–	–
COc1ccc2c(c1C1=COC(C)(C)C1=O)O[C@H](c1ccccc1)CC2=O [(2S)-2,3-DIHYDROTEPHROGLABRIN]	23.1 µM	6.4 µM	3.6	–
CC1(C)O[C@@H]2Oc3ccc(C(=O)/C=C/c4ccccc4)c(O)c3[C@@H]2[C@H]1O [(+)-TEPHROSONE]	37.6 µM	3.8 µM	9.9	–
C[S@+]([O-])CCCCN=C=S [L-SULFORAPHANE]	12.1 µM	0.5 µM	23.9	–
CC(=O)O[C@H]1C(=O)[C@@]2(C)[C@H]([C@H](OC(=O)c3ccccc3)[C@]3(O)C[C@H](OC(=O)[C@H](O)[C@@H](NC(=O)c4ccccc4)c4ccccc4)C(C)=C1C3(C)C)[C@]1(OC(C)=O)CO[C@@H]1C[C@@H]2O [PACLITAXEL]	–	–	–	selectivity ratio [4]: 38300; IC50 [5]: 23 µM; IC50 (HT-29 [6]): 0.0006 µM
C=C(C)[C@H]1Cc2c(ccc3c2O[C@@H]2COc4cc(OC)c(OC)cc4[C@]2(O)C3=O)O1 [ROTENOLONE]	0.2 µM	0.4 µM	0.6	Activity (Mus musculus [7]): Non-toxic; Activity (Mus musculus [8]): Toxic; Activity (MDA-MB-435): 20%; selectivity ratio [4]: 1020; IC50 [5]: 102 µM; IC50 (Raji [9]): 2.4 µM; IC50 697 [10]: 0.5 µM; IC50 (Raji [11]): 5.6 µM; IC50 697 [12]: 0.7 µM; IC50 (HT-29 [6]): 0.1 µM; Activity (HT-29 [13]): inactive
C=C(C)[C@H]1Cc2c(ccc3c2O[C@@H]2COc4cc(OC)c(OC)cc4[C@@H]2C3=O)O1 [ROTENONE]	0.7 µM	0.8 µM	0.9	selectivity ratio [4]: > 423; IC50 [5]: > 127 µM; IC50 (Raji [9]): 1.1 µM; IC50 697 [10]: 0.3 µM; IC50 (Raji [11]): 4.2 µM; IC50 697 [12]: 0.3 µM
COc1cc2c(c(O)c1C(=O)/C=C/c1ccccc1)[C@H]1[C@@H](O2)OC(C)(C)[C@@H]1OC(C)=O [TEPHROPURPURIN]	18.1 µM	0.8 µM	23.9	–
COc1cc2c(cc1OC)[C@]1(O)C(=O)c3ccc4c(c3O[C@@H]1CO2)C=CC(C)(C)O4 [TEPHROSIN]	13.9 µM	0.4 µM	35.3	Activity 697 [14]: Active; Activity 697 [15]: 24%; IC50 (Raji [9]): > 10 µM; IC50 697 [10]: 9 µM; IC50 (Raji [11]): > 10 µM; IC50 697 [12]: 5.4 µM; IC50 (HT-29 [6]): > 10 µM

Reference: ChEMBL document CHEMBL2406953, “Bioactive constituents of Indigofera spicata” (J Nat Prod, 2013)
